Assay results gathered from unrelated publications.
Each line is one published result; the experiments were not run side by side.

| SMILES | test system | setting | clearance |
| --- | --- | --- | --- |
| Cc1noc(C)c1-c1ccc2nc(-c3cnn(CC(C)(C)O)c3)nc(N3CCNC[C@@H]3c3ccccc3)c2c1 | CD-1 mouse, plasma | intravenous, 2 mg/kg | 272 mL/min/kg |
| COc1ccc2cc(CCC[18F])ccc2c1 | male BALB/c mouse, plasma | intravenous | 0.25 mL/min |
| OC[C@H]1O[C@@H](c2ccc(Cl)c(Cc3ccc(O[C@H]4CCOC4)cc3)c2)[C@H](O)[C@@H](O)[C@@H]1O | CD-1 mouse, plasma | intravenous, 5 mg/kg | 51.6 mL/min/kg |
| CN(C)c1ccc(-c2cc(=O)c3ccc(O)c(O)c3o2)cc1 | mouse, plasma | intravenous, 1 mg/kg | 168 mL/min/kg |
| CC(C)(Oc1cccc(N2CCC[C@@H](C(=O)N(Cc3ccc(-c4cn[nH]c4)cc3)C3CC3)C2)c1)C(=O)N1CCNCC1.Cl | male C57BL/6 mouse, plasma | intravenous, 1 mg/kg | 44.2 mL/min/kg |
| O=C(CS(=O)(=O)O)Nc1ccc(N2CCOCC2)c(Br)c1 | CD-1 mouse, blood | intravenous, 2 mg/kg | 62 mL/min/kg |
| CC[C@H](C)[C@@H]1NC(=O)[C@@](C)(NC(=O)[C@H](CCCNC(=N)N)NC(=O)[C@H](CC(C)C)NC(=O)[C@@H](NC(=O)[C@H](CCC(N)=O)NC(=O)[C@H](CC(C)C)NC(C)=O)[C@@H](C)O)CCCC=CCCC[C@@](C)(C(=O)N[C@@H](CC(C)C)C(=O)N[C@@H](Cc2ccc3ccccc3c2)C(N)=O)NC(=O)[C@H](CCCNC(=N)N)NC(=O)[C@H](CCC(N)=O)NC1=O | male BALB/c mouse, plasma | intravenous, 5 mg/kg | 0.662 mL/min/kg |
| Cc1ccc2cncc(N3CCc4c(cc(Cn5ccnc5)cc4-c4cn(C)nc4C(F)(F)F)C3=O)c2c1 | male CD-1 mouse, plasma | intravenous, 3 mg/kg | 16 mL/min/kg |
| NCC1CCN(c2nc(-c3ccncc3)nc3sc4c(c23)CCCC4)CC1 | female CD-1 mouse, plasma | intravenous, 10 mg/kg | 38 mL/min/kg |
| CCNc1nc2c(c(N3CC(=O)Nc4cc(OC)ccc43)n1)CCC2 | female C57BL/6 mouse, plasma | intravenous, 4 mg/kg, single dose | 108 mL/min/kg |
| Cc1c(Br)cc(NC(=O)C(c2ccccc2)S(=O)(=O)O)cc1Br (stereo not shown) | CD-1 mouse, blood | intravenous, 2 mg/kg | 34.9 mL/min/kg |
| CC(C)(C)c1ccc(O)c(CN(Cc2cc(C(C)(C)C)ccc2O)C2CCC(NC(N)=O)CC2)c1 (stereo not shown) | male C57BL/6 mouse, plasma | intraperitoneal, 10 mg/kg, single dose | 17 mL/min/kg |
| Cc1noc(C)c1-c1ccc2nc(-c3cnn(CC(C)(C)O)c3)nc(N3CCOC[C@@H]3c3ccccc3)c2c1 | CD-1 mouse, plasma | intravenous, 2 mg/kg | 7.3 mL/min/kg |
| CC(F)(F)CN1Cc2cc(C(F)(F)F)ncc2C2=CN=C(NCc3c(F)ccc4c3CCO4)N3C=NC(C1=O)C23 (stereo not shown) | male CD-1 mouse, plasma | intravenous, 2 mg/kg | 0.39 mL/min/kg |
| CNCCN(C)c1cc(C#N)cc(CCc2cc(C)cc(N)n2)c1 | male BALB/c mouse, plasma | intravenous, 2 mg/kg | 184 mL/min/kg |
| COc1ccc2nccc(N3CCc4c(cc(Cn5ccnc5)cc4-c4cn(C)nc4C(F)(F)F)C3=O)c2c1 | male CD-1 mouse, plasma | intravenous, 3 mg/kg | 27 mL/min/kg |
| COc1nc(-c2cc(C)c(N[C@@H](C)c3c(F)cc(F)cc3F)nn2)ccc1-n1cnc(C)c1 | male CD-1 mouse, plasma | intravenous, 1 mg/kg, single dose | 6.33 mL/min/kg |
| CCc1cc(C(=O)NC)c2nccc(N3CCc4c(cc(Cn5ccnc5)cc4-c4cn(C)nc4C(F)(F)F)C3=O)c2c1 | male CD-1 mouse, plasma | intravenous, 3 mg/kg | 12 mL/min/kg |
| CC(C)N1Cc2cc(C(F)(F)F)ncc2C2=CN=C(NCc3c(F)ccc4c3CCO4)N3C=NC(C1=O)C23 (stereo not shown) | male CD-1 mouse, plasma | intravenous, 2 mg/kg | 1.71 mL/min/kg |
